Compounds with a hit are over-represented: about 3.7% of the library has one in this group of screens.
KCNQ1 act – human KCNQ1 channel potentiation or activation; B-score at 10 µM; 310,000 tested, 0.35% active; AID 2648; CHO-K1 KCNQ1, thallium flux FluxOR fluorescence; active compounds read high;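 active = fluorescence ratio B-score, a plate-corrected score, at least three library SD, with initial intensity B-score within 5 SD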
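System: CHO-K1 cells stably expressing KCNQ1 / Medium: assay buffer for compound exposure, DMSO matched across wells / Reagent: thallium- and potassium-containing depolarizing buffer / Compound: one concentration, matched DMSO / Incubation: 20 min compound pretreatment at room temperature / Measured by: kinetic FluxOR fluorescence, 10 s baseline plus 110 s post-stimulus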
KCNK3 block – human KCNK3 channel inhibition, primary screen; AID 602410; CHO-KCNK3 thallium flux, FluxOR fluorescence; active compounds read low; 340,000 tested, 0.84% active; B-score at 10 µM; O14649;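 active = B-score under library mean minus 4 SD, starting fluorescence ratio at most library mean plus 5 SD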;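 note: more negative B-score means stronger inhibition of thallium flux through KCNK3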
KCNK9 block – inhibitors of human KCNK9 two-pore domain potassium channel; Q9NPC2; HEK293 KCNK9, FluxOR thallium flux fluorescence; active compounds read low; B-score at 10 µM; 310,000 tested, 1.2% active; AID 488922;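 active = ratio B-score over 3 SD below the library mean, with starting fluorescence within 5 SD of its mean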;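 note: negative B-score means less thallium flux so channel inhibition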
Kir21 inh – inhibitors of mouse Kir2.1 inward-rectifier potassium channel | P35561 | HEK293-Kir2.1, FluxOR thallium flux fluorescence; active compounds read low | B-score at 10 µM | 310,000 tested, 0.85% active | AID 1672;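 active = fluorescence ratio B-score at or below minus 3 SD of library scores, with starting-brightness B-score within 2 SD, cut at about -4.2 in these data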;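 note: channel flux triggered by added potassium and thallium sulfate stimulus; B-score of peak minus minimum fluorescence over baseline after thallium stimulus; more negative B-score means stronger Kir2.1 block with less thallium influx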
KCNQ1 inh – inhibitors of human KCNQ1 potassium channel. AID 2642. 310,000 tested, 1.3% active. CHO-K1 KCNQ1, FluxOR thallium flux fluorescence; active compounds read high. B-score at 10 µM;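 active = compounds whose thallium flux B-score, printed positive for inhibition, exceeds three library SD while starting fluorescence stays within three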;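 note: channel opened by potassium depolarization with thallium stimulus after 20 min compound exposure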
hERG protect – compounds protecting human hERG from proarrhythmic drug block; CHO-hERG, FluxOR thallium flux, dofetilide IC70 present; 310,000 tested, 0.51% active; activation (rescue from dofetilide block), less the hit threshold, % at 10 µM; Q12809;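 active = activation above the mean of controls blocked by dofetilide plus 5 SD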;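 note: thallium influx through hERG after potassium depolarization seen as dye fluorescence rise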
* hit, by the source's call; i = inactive; x = no result given.

SMILES | KCNQ1 act | KCNK3 block | KCNK9 block | Kir21 inh | KCNQ1 inh | hERG protect
CCN(CC)c1ccc(NC(=S)NC(=O)c2cccs2)cc1 | i | i | i | 0.83 | i | 6.5*
O=C(NC12CC3CC(CC(C3)C1)C2)c1ccccc1 | i | i | i | -1.6 | i | -9
COCCNC(=O)CN(C(=O)c1ccc(N2CCCC2)nc1)c1ccc(F)c(Cl)c1 | i | i | i | -0.24 | i | -7
Cn1c(=S)[nH]c2scc(-c3cccs3)c2c1=O | 66* | i | i | -0.02 | i | 58*
COCC(C)NC(=O)Cc1ccc(F)cc1 (centres undefined) | i | i | i | 1 | i | -1
O=C(NCC1CCCO1)C1CCCN(S(=O)(=O)c2ccc(Cl)cc2)C1 (centres undefined) | i | i | i | -0.13 | i | -6
COc1ccc(C(=O)NCCc2nnc3ccc(SCC(=O)Nc4cc(C)on4)nn23)cc1 | i | i | i | -1.5 | i | -14
COc1ccc2cc(C(C)=O)c(=O)oc2c1 | i | i | i | 0.65 | i | -3
CC[n+]1c(/C=C2/C=C(C)CC(C)C2)sc2ccccc21 (centres undefined) | i | i | i | 1.5 | 6* | -27
COc1ccc(CSc2ccc(-c3nc4ccccn4c3NCc3ccccc3)cc2OC)cc1 | i | i | i | -1.2 | 6* | -7
Cc1c(-c2ccccc2)sc2nc[nH]c(=S)c12 | 91* | i | i | 0.39 | i | 30*
COc1ccc(N2CCN(C(=O)CN(C3CCCCC3)S(C)(=O)=O)CC2)cc1 | i | i | i | -0.03 | i | 32*
CN1CCC(Oc2ccc(Sc3ccccc3)cc2)CC1 | i | i | i | -7.5* | i | -13
COC(=O)c1sccc1NC(=O)c1ccccc1C(=O)O | i | i | i | -0.1 | i | -8
CCN(CC)CC#CCC(C)(c1ccccc1)c1ccccc1 | i | i | i | -8.9* | i | -8
COc1cc(NS(=O)(=O)c2ccc(NC(=S)NC(=O)c3sc4cc(F)ccc4c3Cl)cc2)nc(OC)n1 | i | i | i | 0.1 | i | -21
CCCCCCCN1C(Nc2ccccc2)=NC[C@@H]1Cc1ccccc1 | i | i | i | -5.6* | 7* | -22
N#CCc1ccc(Oc2ncc(C(F)(F)F)cc2Cl)cc1 | i | i | i | 0.38 | i | -6
O=C(O)c1ccc(N2CC3CC(C2)c2cccc(=O)n2C3)c(NC(=S)Nc2ccc(Br)cc2)c1 (centres undefined) | i | i | i | -0.79 | 6* | -18
CC1Nc2ncnc(N3CCN(c4ccccc4)CC3)c2N(Cc2ccc(Br)cc2)C1=O (centres undefined) | i | i | -6.7* | -0.07 | i | -16
CCOC(=O)c1sc(NN=C(C(=O)OC)C(=O)OC)c(C(=O)OCC)c1C | 8* | i | i | 0.03 | i | 9.0*
CCN=c1scc(-c2ccco2)n1/N=C/c1ccc(O)cc1 | i | i | i | 0.79 | i | -11
c1ccc2oc(-c3csc(N4CCOCC4)n3)cc2c1 | i | i | i | -1.1 | i | -6
Cc1ccc(CNc2ncc(-c3ccc4c(c3)OCO4)n2C)cc1 | i | i | i | -10* | i | -28
O=C(O)c1nn(-c2ccccc2)c(-c2ccccc2)c1C(=O)c1ccccc1 | i | i | i | -0.16 | i | -12
CCCOC(=O)c1cc(NC(=O)/C=C/c2ccccc2)ccc1O | i | x | -9.4* | -0.27 | i | -19
N=c1c2c(-c3ccccc3)c(-c3ccccc3)n(Cc3ccccc3)c2ncn1CCO | i | i | i | -8.6* | i | -32
C/C(=N\NC(=O)CN(c1ccc(Oc2ccccc2)cc1)S(C)(=O)=O)C(C)(C)C | i | i | i | 0.16 | i | -5
COc1ccc(CC(=O)Nc2ccccc2N2CCCC2)cc1 | i | i | i | -6.3* | i | -10
Cc1nn(Cc2cccc3ccccc23)c(C)c1NC(=O)c1cccnc1 | i | i | i | 0.8 | i | -5

Compound activity from PubChem.
